In the library only some 1.9% were active in any assay of this set; here they are far more common.
CHRM4 antagonist: antagonists of human muscarinic M4 receptor (CHRM4) | P08173 | CHO-hM4 cells, ACh EC80, Fluo-8 calcium fluorescence | inhibition, % at 3 µM | hit rate 0.73% among 360,000 | AID 624125;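 active = inhibition above its plate's cutoff, the mean inhibition of sample wells plus 3 SD, cut at about 27% in these data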;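 note: 0% = acetylcholine EC80 with DMSO and 100% = DMSO without agonist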
Target sequence (P08173 whole entry, looked up): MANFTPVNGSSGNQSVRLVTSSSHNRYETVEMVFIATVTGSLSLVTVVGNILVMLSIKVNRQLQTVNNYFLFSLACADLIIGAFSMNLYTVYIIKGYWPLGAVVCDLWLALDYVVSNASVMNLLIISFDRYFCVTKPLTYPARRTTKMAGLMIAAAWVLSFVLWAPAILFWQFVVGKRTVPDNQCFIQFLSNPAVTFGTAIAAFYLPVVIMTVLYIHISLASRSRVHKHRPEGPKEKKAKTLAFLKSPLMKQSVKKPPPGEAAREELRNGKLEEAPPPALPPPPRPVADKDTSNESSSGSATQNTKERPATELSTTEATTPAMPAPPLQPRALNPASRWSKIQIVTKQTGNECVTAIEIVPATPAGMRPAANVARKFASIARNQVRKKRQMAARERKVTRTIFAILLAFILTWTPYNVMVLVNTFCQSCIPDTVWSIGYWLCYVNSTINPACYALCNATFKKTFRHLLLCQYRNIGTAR
CHRM4 PAM: CHRM4 positive allosteric modulation. CHO-K1 hM4/Gqi5, Fluo-8 calcium fluorescence, ACh EC20; 0% = ACh EC20, 100% = maximal ACh. P08173. AID 624126. activation, % at 3 µM. hit rate 0.4% among 360,000;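 active = activation above its plate's cutoff, the mean activation of sample wells plus 3 SD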
CHRM5 agonist: agonists of human muscarinic M5 receptor (CHRM5); P08912; CHO-K1 hM5 cells, Fluo-8 calcium fluorescence; 0% DMSO wells, 100% maximal acetylcholine response; activation, % at 3 µM; hit rate 0.19% among 360,000;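 active = activation above the run's mean over test compounds plus 3 SD, cut at about 23% in these data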;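 note: signal is peak over basal fluorescence ratio across the kinetic read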
M5 antag: antagonists of human muscarinic M5 receptor (CHRM5); P08912; CHO-hM5 cells, Fluo-8 calcium fluorescence, ACh EC80; inhibition, % at 3 µM; hit rate 0.59% among 360,000;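 active = inhibition above a per-plate cutoff, the mean of that plate's test compounds plus 3 SD, cut at about 27% in these data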;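 note: 0% = acetylcholine EC80 with DMSO and 100% = DMSO without agonist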
CHRM5 PAM: potentiates acetylcholine response at human M5 receptor; hit rate 0.3% among 360,000; activation, % at 3 µM; CHO-K1 hM5, Fluo-8 calcium, ACh EC20 PAM; 0% = ACh EC20, 100% = ACh EC100;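 active = activation above the run cutoff, the mean activation of all test compounds plus 3 SD, cut at about 18% in these data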
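Test system: CHO-K1 hM5 cells / Doses: single-point, 3 µM nominal / Times: Post-acetylcholine fluorescence recording 140 s / Technique: Fluo-8 calcium fluorescence / Measure: Max/basal fluorescence ratio as % of EC20–EC100 ACh window / Benchmarks: low control EC20 acetylcholine (0%), high control EC100 acetylcholine (100%) / Replicates: one well per compound, no replicates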
M4 ag: agonists of human muscarinic M4 receptor (CHRM4). CHO-K1 hM4/Gqi5, Fluo-8 calcium fluorescence; vehicle 0%, full acetylcholine response 100%. activation, % at 3 µM. hit rate 0.14% among 360,000. AID 624127;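 active = activation above the run mean over all test wells plus 3 SD, cut at about 32% in these data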;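 note: peak over basal fluorescence ratio per well then scaled between controls; 0% = DMSO wells and 100% = acetylcholine at EC100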
* hit, by the source's call.

SMILES | CHRM4 antagonist | CHRM4 PAM | CHRM5 agonist | M5 antag | CHRM5 PAM | M4 ag
CN(C)S(=O)(=O)c1cccc(C(=O)OCC(=O)Nc2sccc2C(N)=O)c1 | 38* | -20 | 15 | 16 | -20 | 30
CCC(C)Sc1cccc(-c2nc3cnccn3c2NC2CCCCC2)c1 (centres undefined) | 26* | -11 | 4 | 7 | 4 | -2
CC(C)CCN(C(=O)c1ccccn1)c1c(N)n(Cc2ccccc2)c(=O)[nH]c1=O | -13 | 6 | 1 | 11 | 0 | 0
S=C1NCC(c2ccccc2)S1 (centres undefined) | -16 | 13 | -5 | 4 | 18* | 1
COc1ccc(F)cc1S(=O)(=O)N1CC(C)CC(C)C1 (centres undefined) | -6 | 12 | -6 | -2 | 5 | -1
Cc1ccc(CNCC(O)(c2ccccc2)c2ccc(Cl)cc2)cc1 (centres undefined) | 2 | -11 | -1 | 9 | 1 | 7
CCCCN1C(=N)N([C@@H](C)CN2CCC[C@H]2CN2C(N)=NC[C@@H]2Cc2ccccc2)C[C@H]1Cc1ccccc1 | 40* | -15 | -14 | 15 | -31 | 1
O=C(OCC(=O)N1CCN(C(=O)c2ccco2)CC1)c1cc(-c2cccc(Br)c2)nc2ccccc12 | 28* | -23 | 6 | 12 | -8 | 9
Cc1ccc(NC(=O)Cn2cc([N+](=O)[O-])nc2C)cc1C | -6 | 5 | 3 | 7 | 2 | 3
COc1ccc(C(=O)Nc2cc(-c3ccccc3)nn2-c2ccccc2F)cc1 | -4 | 21 | -7 | -13 | 25* | -1
Cc1cccc(NC(=O)C2(c3ccc([N+](=O)[O-])cc3)CCCC2)c1 | -5 | -6 | -6 | -8 | -19 | 5
COc1ccc(N(C(=O)COc2ccccc2OC)S(=O)(=O)c2ccc(C)cc2)cc1 | -6 | 26* | -4 | -3 | 6 | 1
Cc1ccc(Cn2cccc(NC(=O)NC3CCCCC3)c2=O)cc1 | 2 | 4 | -5 | -8 | 34* | 1
CC(C)CN(CC(C)C)C(=O)Nc1ccccc1F | 3 | 5 | -1 | -1 | -1 | 0
COc1ccc(-n2c(C)c(C)c3c(NCCN(C)C)ncnc32)cc1 | -5 | 0 | 5 | 14 | 29* | 2
CCCCN1C(=O)C(CC(=O)NCCCCc2ccccc2)CC(C(=O)N2CCCCCC2)=C1C (centres undefined) | -18 | -2 | 1 | -2 | -8 | 6
CCN(CC)C(=O)N1c2ccccc2Sc2ccccc21 | 2 | -4 | -9 | 9 | -6 | -2
O=C(Nc1ccc(F)c(Cl)c1)c1ccc2c(c1)OCO2 | -5 | -1 | -7 | -14 | 6 | 2
Cc1nnc(SCCn2c(N3CCC(C)CC3)nc3c2c(=O)[nH]c(=O)n3C)s1 | -7 | 10 | 2 | -9 | 3 | 2
CC(=O)N1CCN(Cc2nc(C(c3ccccc3)c3ccccc3)no2)CC1 | 3 | -6 | -10 | 4 | -17 | 1
CC(=O)Nc1ccc(Sc2ncccc2C(=O)Nc2ccc(F)cc2)cn1 | 26 | -26 | 50* | 15 | -14 | 94*
CCOc1cc(/C=C2\SC(=O)N(CC(=O)Nc3ccccc3F)C2=O)cc([N+](=O)[O-])c1O | -2 | 11 | 0 | -1 | 23* | -1
COCCn1c(-c2ccc(OC)cc2)nc2ccccc21 | 3 | 1 | -10 | 1 | 3 | 1
CCCC(=O)N(C1CC(C)C(C#N)(C#N)C1(C#N)C#N)N(C)C (centres undefined) | 47* | -21 | 0 | 13 | -2 | 2
CC(O)CN1C(=O)C(CC(=O)Nc2ccc(Cl)cc2)SC1=Nc1ccccc1 (centres undefined) | 6 | -2 | -2 | 10 | -6 | 12
SMILES | CHRM4 antagonist | CHRM4 PAM | CHRM5 agonist | M5 antag | CHRM5 PAM | M4 ag
CCn1c(SCC(=O)NC2CC2)nnc1-c1ccc(C)cc1 | 5 | -1 | -2 | 8 | -2 | 0
COc1ccc(-c2cnc3c(c2)CCC3(C#N)C#N)cc1 | -14 | 9 | 0 | 3 | -6 | 2
O=C(NCc1ccco1)c1ccc(-c2csnn2)cc1 | 6 | -6 | 0 | 1 | 6 | 1
C=CCNC(=O)c1cnn(-c2ccccc2)c1-c1ccccc1 | -16 | -3 | -3 | -1 | 1 | 3
COc1ccccc1NC(=O)Cc1nnc(SCC(=O)NC2CCCCC2)n1C | 3 | -3 | -3 | 15 | -1 | 1
CCOC(=O)c1c(C)nc2sc3c(=O)n(-c4ccc(C)cc4)cnc3c2c1-c1ccc(OC)cc1 | 4 | -3 | 2 | 4 | -6 | 0
COc1cc(OC)c(-c2c3cc(O)c(=O)cc-3oc3cc(O)c(O)cc23)cc1OC | 52* | -17 | 326* | 54* | -20 | 212*
COC(=O)c1sc(C(C)(C)C)cc1CS(=O)(=O)c1ccccn1 | -15 | -4 | 9 | -18 | 22* | 3
Cc1cc(C)n2nc(CNS(=O)(=O)c3cccc([N+](=O)[O-])c3)nc2n1 | 1 | 1 | -4 | 13 | -3 | 0
O=C(Nc1cc2c(cc1Cl)-c1ccc([N+](=O)[O-])cc1C2=NO)C(F)(F)F | -9 | 5 | 19 | 15 | -15 | 9
Cc1noc(C)c1C(=O)OCC(=O)Nc1ccc(N2CCOCC2)cc1 | -7 | 20* | 1 | 11 | 0 | 1
COc1cc(F)ccc1S(=O)(=O)N1CCN(Cc2ccccc2)CC1 | 2 | -2 | 6 | -2 | 7 | 0
CC1CCCC(C)N1C(=O)CN1C(=O)C(C)(C)Oc2ccc(C(=O)NC3CCCC3)cc21 (centres undefined) | 26* | 2 | 3 | 10 | -6 | 4
CSc1ncnc2c1ncn2CCCNc1ccc(C)c(C)c1 | 0 | -1 | 3 | 3 | 3 | 3
CCN(CC)CCNC(=O)c1ccc(NC(=O)c2cccc(S(=O)(=O)N3c4ccccc4CC3C)c2)cc1 (centres undefined) | 97* | -16 | -8 | 98* | -15 | 1
CC(C)n1c(=O)[nH]c2ccccc21 | 2 | 1 | 1 | -1 | -2 | 1
CSCCC(NC(=O)OC(C)(C)C)C(=O)NC(CC(C)C)C(N)=O (centres undefined) | 3 | 36* | 2 | 3 | 11 | 3
CNC(=S)N1CCC(NC(=O)C(Cc2ccc(OC)cc2)NC(C)=O)CC1 (centres undefined) | -3 | -1 | 2 | -1 | 8 | 1
CC(C)(C)C(=O)NC(=S)NNC(=O)c1ccc(Cl)cc1Cl | 44* | -44 | 98* | 36* | -33 | 139*
CN(C(=O)COC(=O)C1c2ccccc2Oc2ccccc21)C1CCS(=O)(=O)C1 (centres undefined) | 95* | -15 | -13 | -5 | 2 | 1
